Measurements from ChEMBL document CHEMBL4732148 (Eur J Med Chem, 2021).
pIC50: −log10 of the molar value. Activity calls are given as the source filed them. The calls are words filed in the database; no cut-off is given here.

Columns and labels:
Hepatitis C virus [1] = test: Antiviral activity against HCV infected in human Huh-7 cells assessed as reduction in viral replication measured after 48 hrs by luciferase reporter gene assay; format: functional, organism-based, Hepacivirus hominis; settings: Huh-7, 48 h
Procedure, shortened: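 Replicon-bearing Huh7 cells seeded at 10,000/well and allowed to attach for 24 h at 37 °C. Triplicate biological wells then treated 48 h with compound in DMEM, 10% FBS, 0.5% DMSO final. Bright-Glo luminescence expressed relative to untreated cells. IC50 from a four-parameter logistic fit.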

[2] = Cytotoxicity against human Huh-7 cells assessed as reduction in cell viability measured after 48 hrs by celltiter-glo assay; format: cell-based; settings: read-out: TC50
[3] = Cytotoxicity against human Huh-7 cells assessed as reduction in cell viability measured after 48 hrs in presence of ENT1 inhibitor NBTI […]; format: cell-based; settings: with NBTI (ENT1 inhibitor; concentration not stated), read-out: TC50
[4] = Toxicity in human Huh-7 cells assessed as reduction in cell viability measured after 96 hrs by celltiter-glo assay; format: cell-based; settings: read-out: TC50
HepG2 = test: Cytotoxicity against human HepG2 cells assessed as reduction in cell viability measured after 96 hrs by celltiter-glo assay; format: functional; settings: read-out: TC50 (the source's name)
[5] = Cytotoxicity against HEK293 cells assessed as reduction in cell viability measured after 96 hrs by celltiter-glo assay; format: cell-based; settings: human, read-out: TC50
[6] = Cytotoxicity against human MCF7 cells assessed as reduction in cell viability measured after 96 hrs by celltiter-glo assay; format: cell-based; settings: read-out: TC50
[7] = Ratio of gemcitabine TC50 to test compound TC50 for cytotoxicity against human MCF7 cells assessed as reduction in cell viability; format: cell-based
Hepatitis C virus [8] = test: Antiviral activity against HCV infected in human Huh-7 cells assessed as reduction in viral replication at 25 to 1000 nM measured after 48 hrs in presence of cytidine by luciferase reporter gene assay; format: functional, organism-based; settings: Hepacivirus hominis, dose 25-1000 nM
Procedure, shortened: (§1)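 Huh7 cells carrying an HCV luciferase replicon, grown in DMEM with 10% FBS and G418. Cells treated 48 h continuously with compound at 25–1,000 nM, either alone or together with 50 µM cytidine or 2′-deoxycytidine. Luciferase activity read in lysates. Three biological replicates, SD.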

Hepatitis C virus [9] = test: Antiviral activity against HCV infected in human Huh-7 cells assessed as reduction in viral replication at 25 to 1000 nM measured after 48 hrs in presence of deoxycytidine by luciferase reporter gene assay; format: functional, organism-based; settings: Hepacivirus hominis, dose 25-1000 nM; procedure, shortened: as §1
[10] = Cytotoxicity against human BXPC-3 cells assessed as reduction in cell viability measured after 96 hrs by celltiter-glo assay; format: cell-based; settings: read-out: TC50
[11] = Ratio of gemcitabine TC50 to test compound TC50 for cytotoxicity against human BXPC-3 cells assessed as reduction in cell viability; format: cell-based
Hepatitis C virus [12] = test: Antiviral activity against HCV infected in human Huh-7 cells assessed as reduction in viral replication preincubated for 2 hrs followed by replacement with fresh culture medium and measured after 46 hrs by luciferase reporter gene assay; format: functional, organism-based, Hepacivirus hominis
Procedure, shortened: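 HCV luciferase-replicon Huh7 cells were seeded at 10,000 cells/well and allowed 24 h to attach. Three biological replicates were exposed to graded compound in DMEM/10% FBS/0.5% DMSO for 2 h only, then the medium was replaced with fresh growth medium for 46 h at 37 °C.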

Hepatitis C virus [13] = test: Ratio of IC50 for antiviral activity against HCV infected in human Huh-7 cells assessed as reduction in viral replication preincubated for 2 hrs followed by replacement with fresh culture medium and measured after 46 hrs by luciferase reporter gene assay to IC50 for antiviral activity against HCV infected in human Huh-7 cells assessed as reduction in viral replication measured after 48 hrs by …; format: functional, Hepacivirus hominis
[14] = Stability in pH 1 aqueous buffer assessed as parent compound remaining at 200 uM measured after 4 hrs by UV spectrophotometry; format: physicochemical; settings: read-out: Stabilty
Procedure, shortened: (§2)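 Compound diluted to […] in aqueous buffers at pH 1.0, 2.0, 4.0, 6.0 or 8.0 and held 4 h at 40 °C. Intact prodrug separated by reverse-phase HPLC. 260 nm peak area after incubation compared with untreated prodrug, giving % remaining.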

[15] = Stability in pH 2 aqueous buffer assessed as parent compound remaining at 200 uM measured after 4 hrs by UV spectrophotometry; format: physicochemical; settings: read-out: Stabilty; procedure, shortened: as §2
[16] = Stability in pH 4 aqueous buffer assessed as parent compound remaining at 200 uM measured after 4 hrs by UV spectrophotometry; format: physicochemical; settings: read-out: Stabilty; procedure, shortened: as §2
[17] = Stability in pH 6 aqueous buffer assessed as parent compound remaining at 200 uM measured after 4 hrs by UV spectrophotometry; format: physicochemical; settings: read-out: Stabilty; procedure, shortened: as §2
[18] = Stability in pH 8 aqueous buffer assessed as parent compound remaining at 200 uM measured after 4 hrs by UV spectrophotometry; format: physicochemical; settings: read-out: Stabilty; procedure, shortened: as §2
Hepatitis C virus [19] = test: Antiviral activity against HCV infected in human Huh-7 cells assessed as reduction in viral replication at 500 nM measured after 24 to 30 hrs by luciferase reporter gene assay; format: functional, Hepacivirus hominis; set-up: scale not given: the % may be the effect or the level left; settings: time 24-30 hrs
Procedure, shortened: (§3)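 Huh7 luciferase replicon cells treated with 500 nM compound or mock for up to 48 h. Cells were lysed at various times and the lysates snap-frozen in liquid nitrogen. All lysates were then assayed for luciferase together.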

Hepatitis C virus [20] = test: Antiviral activity against HCV infected in human Huh-7 cells assessed as reduction in viral replication at 500 nM measured after 48 hrs by luciferase reporter gene assay; format: functional, organism-based; settings: Hepacivirus hominis; procedure, shortened: as §3

| Compound | pIC50 (Hepatitis C virus [1]) | CC50 at 48 h [2] | also measured |
| --- | --- | --- | --- |
| Cc1ccc(C(=O)Nc2ccn([C@@H]3O[C@H](CO)[C@@H](O)C3(F)F)c(=O)n2)cc1 | 7.37 | 329 µM | CC50 at 48 h [3]: 240 µM |
| O=C(Nc1ccn([C@@H]2O[C@H](CO)[C@@H](O)C2(F)F)c(=O)n1)c1ccc2cc(Br)ccc2c1 | 6.73 | 74 µM | – |
| O=C(Nc1ccn([C@@H]2O[C@H](CO)[C@@H](O)C2(F)F)c(=O)n1)c1ccc(Cl)cc1 | 7.42 | 138 µM | – |
| O=C(Nc1ccn([C@@H]2O[C@H](CO)[C@@H](O)C2(F)F)c(=O)n1)C1Cc2ccccc2C1 | 8.00 | > 500 µM | – |
| Cc1cc2c(cc1C(=O)Nc1ccn([C@@H]3O[C@H](CO)[C@@H](O)C3(F)F)c(=O)n1)OCCO2 | 5.77 | 626 µM | – |
| COc1ccc(C(=O)Nc2ccn([C@@H]3O[C@H](CO)[C@@H](O)C3(F)F)c(=O)n2)cc1 | 7.22 | 572 µM | – |
| O=C(Nc1ccn([C@@H]2O[C@H](CO)[C@@H](O)C2(F)F)c(=O)n1)c1ccc2c(c1)OCCCO2 | 7.04 | 881 µM | – |
| COc1c(Cl)cc(C(=O)Nc2ccn([C@@H]3O[C@H](CO)[C@@H](O)C3(F)F)c(=O)n2)cc1Cl | 7.71 | > 100 µM | – |
| COc1cc(OC)cc(C(=O)Nc2ccn([C@@H]3O[C@H](CO)[C@@H](O)C3(F)F)c(=O)n2)c1 | 7.13 | 962 µM | CC50 at 96 h [4]: 18.5 µM; CC50 (HepG2): 3 µM; CC50 at 96 h [5]: 4 µM; CC50 at 96 h [6]: 1.6 µM; selectivity ratio [7]: ≤ 24; Activity (Hepatitis C virus [8]): inactive; Activity (Hepatitis C virus [9]): inactive |
| COc1cccc(OC)c1C(=O)Nc1ccn([C@@H]2O[C@H](CO)[C@@H](O)C2(F)F)c(=O)n1 | 6.35 | 4580 µM | – |
| O=C(Nc1ccn([C@@H]2O[C@H](CO)[C@@H](O)C2(F)F)c(=O)n1)c1cc2c(cc1[N+](=O)[O-])OCO2 | 7.33 | > 500 µM | – |
| O=C(Nc1ccn([C@@H]2O[C@H](CO)[C@@H](O)C2(F)F)c(=O)n1)c1ccc2c(c1)OCO2 | 7.22 | 470 µM | CC50 at 96 h [4]: 7 µM; CC50 (HepG2): 2.8 µM; CC50 at 96 h [5]: 4.1 µM; CC50 at 96 h [6]: 1.2 µM; CC50 at 96 h [10]: 0.72 µM; selectivity ratio [7]: ≤ 24; selectivity ratio [11]: ≤ 620; pIC50 (Hepatitis C virus [12]): 5.51; Ratio IC50 (Hepatitis C virus [13]): 51; CC50 at 48 h [3]: 440 µM; remaining at 4 h, 200 µM [14]: 64%; remaining at 4 h, 200 µM [15]: 100%; remaining at 4 h, 200 µM [16]: 100%; remaining at 4 h, 200 µM [17]: 100%; remaining at 4 h, 200 µM [18]: 92% |
| COc1ccc2cc(C(=O)Nc3ccn([C@@H]4O[C@H](CO)[C@@H](O)C4(F)F)c(=O)n3)ccc2c1 | 7.03 | 168 µM | – |
| O=C(Nc1ccn([C@@H]2O[C@H](CO)[C@@H](O)C2(F)F)c(=O)n1)c1ccc2c(c1)CCCC2 | 7.07 | 132 µM | – |
| O=C(Nc1ccn([C@@H]2O[C@H](CO)[C@@H](O)C2(F)F)c(=O)n1)c1ccc(Cl)cc1Cl | 7.11 | > 100 µM | – |
| O=C(Nc1ccn([C@@H]2O[C@H](CO)[C@@H](O)C2(F)F)c(=O)n1)c1ccc2ccccc2c1 | 6.90 | 125 µM | – |
| COC(=O)N[C@H](C(=O)N1CCC[C@H]1c1ncc(-c2ccc(-c3ccc(-c4cnc([C@@H]5CCCN5C(=O)[C@@H](NC(=O)OC)C(C)C)[nH]4)cc3)cc2)[nH]1)C(C)C | 10.51 | – | – |
| O=C(Nc1ccn([C@@H]2O[C@H](CO)[C@@H](O)C2(F)F)c(=O)n1)c1ccc2c(c1)C(=O)c1ccccc1C2=O | 7.89 | 249 µM | – |
| CCc1ccc(C(=O)Nc2ccn([C@@H]3O[C@H](CO)[C@@H](O)C3(F)F)c(=O)n2)cc1 | 7.23 | 490 µM | CC50 at 48 h [3]: 360 µM |
| O=C(Nc1ccn([C@@H]2O[C@H](CO)[C@@H](O)C2(F)F)c(=O)n1)c1ccc2c(c1)CCO2 | 6.84 | 954 µM | – |
| O=C(Nc1ccn([C@@H]2O[C@H](CO)[C@@H](O)C2(F)F)c(=O)n1)c1ccc(Cl)c(Cl)c1 | 7.76 | > 100 µM | – |
| O=C(Nc1ccn([C@@H]2O[C@H](CO)[C@@H](O)C2(F)F)c(=O)n1)c1c(Br)ccc2c1OCO2 | 6.47 | 2210 µM | – |
| O=C(Nc1ccn([C@@H]2O[C@H](CO)[C@@H](O)C2(F)F)c(=O)n1)c1ccc2c(c1)CCC2 | 7.23 | 378 µM | – |
| CC1(C)Cc2ccc(C(=O)Nc3ccn([C@@H]4O[C@H](CO)[C@@H](O)C4(F)F)c(=O)n3)cc2O1 | 6.75 | 1160 µM | – |
| O=C(Nc1ccn([C@@H]2O[C@H](CO)[C@@H](O)C2(F)F)c(=O)n1)c1ccc2c(c1)OC(F)(F)O2 | 7.33 | 188 µM | – |
| O=C(Nc1ccn([C@@H]2O[C@H](CO)[C@@H](O)C2(F)F)c(=O)n1)c1cccc2c1CCCC2 | 6.79 | 92 µM | – |
| O=C(Nc1ccn([C@@H]2O[C@H](CO)[C@@H](O)C2(F)F)c(=O)n1)c1ccc2c(c1)OCCO2 | 6.90 | 855 µM | CC50 at 96 h [4]: 3.3 µM; CC50 (HepG2): 1.1 µM; CC50 at 96 h [5]: 5.6 µM; CC50 at 96 h [6]: 1.4 µM; CC50 at 96 h [10]: 1.2 µM; selectivity ratio [7]: ≤ 24; selectivity ratio [11]: ≤ 620; remaining at 4 h, 200 µM [14]: 71%; remaining at 4 h, 200 µM [15]: 100%; remaining at 4 h, 200 µM [16]: 100%; remaining at 4 h, 200 µM [17]: 100%; remaining at 4 h, 200 µM [18]: 100% |
| O=C(Nc1ccn([C@@H]2O[C@H](CO)[C@@H](O)C2(F)F)c(=O)n1)c1cc(Cl)cc(Cl)c1 | 7.59 | 110 µM | CC50 at 96 h [4]: 4.2 µM; CC50 (HepG2): 0.6 µM; CC50 at 96 h [5]: 1.2 µM; CC50 at 96 h [6]: 0.33 µM; selectivity ratio [7]: ≤ 24; Activity (Hepatitis C virus [8]): inactive; Activity (Hepatitis C virus [9]): inactive; Activity (Hepatitis C virus [19]): 50%; Activity (Hepatitis C virus [20]): Active; remaining at 4 h, 200 µM [14]: 35%; remaining at 4 h, 200 µM [15]: 82%; remaining at 4 h, 200 µM [16]: 98.4%; remaining at 4 h, 200 µM [17]: 99.6%; remaining at 4 h, 200 µM [18]: 35.4% |
